Compound activity deposited in PubChem BioAssay by The Scripps Research Institute Molecular Screening Center.
Only some compounds are listed: those with a hit (about 3.4% of all), similar ones and a draw of the others.
TAAR1 antagonist = antagonists of human TAAR1. inhibition, % at 3 µM. actives 1.5% (n = 360,000). CHO RD-HGA16 TAAR1, Fluo-8 calcium fluorescence, antagonist;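 active = inhibition above a per-plate cutoff, the mean inhibition of test compounds on that plate plus 3 SD, cut at about 49% in these data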;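 also: 0% = DMSO plus EC80 beta-PEA response and 100% = DMSO alone without agonist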
Target sequence (Q96RJ0 whole entry, looked up): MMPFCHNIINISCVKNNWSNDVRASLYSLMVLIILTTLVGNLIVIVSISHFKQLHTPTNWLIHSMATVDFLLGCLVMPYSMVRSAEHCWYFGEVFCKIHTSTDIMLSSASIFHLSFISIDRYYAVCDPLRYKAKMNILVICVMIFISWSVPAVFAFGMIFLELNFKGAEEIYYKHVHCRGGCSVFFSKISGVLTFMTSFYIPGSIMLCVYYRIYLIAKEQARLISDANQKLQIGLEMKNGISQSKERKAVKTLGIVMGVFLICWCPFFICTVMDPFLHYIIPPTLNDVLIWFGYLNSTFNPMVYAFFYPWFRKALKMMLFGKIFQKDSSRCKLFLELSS
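Test system: RD-HGA16 CHO cells with stable hTAAR1 and Gα16 / Probe or stimulus: EC80 β-phenethylamine stimulus / Times: seeding 17-24 h prior, 75-min 37 °C, 30-min RT dye loading / Detection: Fluo-8 calcium-sensitive fluorescence / Read-out basis: % inhibition scaled between DMSO and EC80 PEA controls / Repeats: singlicate, one well per test compound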
TAAR1 ag = agonists of human TAAR1; CHO RD-HGA16 TAAR1, Fluo-8 calcium fluorescence; vehicle wells 0%, saturating PEA agonist 100%; activation, % at 3 µM; actives 0.99% (n = 360,000);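 active = activation above the mean activation of all test compounds in the run plus 3 SD, cut at about 38% in these data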
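System: CHO-derived RD-HGA16 cells with stable Gα16 and human TAAR1. Times: 17-24 h plating, Fluo-8 75 min 37 °C, 30 min RT. Measured by: calcium-sensitive Fluo-8 signal, excitation 470-495, emission 515-575 nm. Read-out basis: % activation relative to PEA EC100 response. Control set: DMSO and PEA EC100. Repeats: no replicates (n 1).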
M1 PAM = human CHRM1 positive allosteric modulation; P11229; CHO-K1 hM1, Fluo-8 calcium fluorescence, ACh EC20; 0% = ACh EC20, 100% = maximal ACh; activation, % at 3 µM; actives 0.088% (n = 360,000); AID 588819; in the data active = activation above about 19%, passing the limit was not always enough
M1 ag = human M1 muscarinic receptor agonism; actives 0.33% (n = 360,000); P11229; activation, % at 3 µM; AID 588814; CHO-K1 hM1, Fluo-8 calcium fluorescence, agonist mode; 0% DMSO, 100% acetylcholine EC100;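 active = activation above the run's mean compound activation plus 3 SD, cut at about 16% in these data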;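 also: peak over basal fluorescence ratio within a 140 s kinetic read after compound addition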
CHRM1 antagonist = antagonists of human M1 muscarinic receptor; CHO-K1 hM1, Fluo-8 calcium fluorescence, ACh EC80 antagonist; inhibition, % at 3 µM; P11229; AID 588852; actives 1.3% (n = 360,000);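 active = percent inhibition above its own plate's cutoff, namely the mean of that plate's compound wells plus 3 SD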;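 also: peak over basal fluorescence ratio during 140 s after agonist addition; 0% = ACh EC80 plus DMSO and 100% = DMSO alone without agonist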
Numbers without * were called inactive; . = no result shown; ! = not active in a repeat.

SMILES	TAAR1 antagonist	TAAR1 ag	M1 PAM	M1 ag	CHRM1 antagonist
CCC(=O)C(CCN1CCOCC1)(c1ccccc1)c1ccccc1	-36.4	4.2	-3.8	-3.0	0.0
C[C@@H]1CN([C@@H](C)CO)C(=O)CCCn2cc(nn2)CO[C@H]1CN(C)C(=O)Oc1ccc2ccccc2c1	-11.3	8.2	9.4	-6.5	-21.7
CC(OC(=O)c1cn(C)c2ccccc12)C(=O)N(C)c1ccccc1 (stereo not given)	0.8	-0.5	1.0	-4.2	-2.9
O=C(Oc1ccc([N+](=O)[O-])cc1)N1CCC(N2CCCCC2)CC1	7.9	-0.3	-40.9	-13.3	85.4*
c1ccc(C2CN3CCC2CC3)cc1 (stereo not given)	-6.7	0.6	-13.2	5.4	41.2*
COCCO[C@H]1CCC2C3CC=C4C[C@@H](O)CC[C@]4(C)C3CC[C@@]21C (stereo not given in full)	-8.3	-0.4	1.4	-3.0	-8.1
CS(=O)(=O)c1ccc(C2=C(CNC(=O)c3ccncc3)[C@H]3CC[C@@H](C2)N3Cc2ccccc2)cc1	0.5	3.3	-8.4	-10.7	8.2
CC(O)C1C=CC=CC(=O)OC2CC3OC4C5OC5(C)CCC4(COC(=O)C4OC4(C)C(O)CO1)C2(C)C31CO1 (stereo not given)	-11.7	0.4	-6.5	-0.3	8.8
CCCCNC(C)Cc1ccccc1 (stereo not given)	2.1	0.6	-2.2	-8.6	-1.6
Cc1cccc(CN2CCCC(C(=O)c3ccc4c(c3)OCO4)C2)n1 (stereo not given)	5.8	2.9	-32.0	-13.2	33.1*
OC(Cc1ccccc1)(c1ccccc1)C1CN2CCC1CC2 (stereo not given)	-10.6	7.7	-23.3	-5.2	98.2*
CCOc1cccc(CNCCc2c(C)[nH]c3ccc(OC(F)(F)F)cc23)c1O	49.0*	54.7*	-10.6	9.9	36.8*
Cc1[nH]c2ccc(OC(F)(F)F)cc2c1CCNCc1cccc([N+](=O)[O-])c1	49.4*	44.3*	-0.6	3.7	9.2
Cc1nn(Cc2ccccc2Cl)c(Cl)c1C(=O)O	-18.9	-0.3	2.3	-3.9	35.7*
COC1C(C)OC(OC2CC(C)(O)Cc3cc4c(c(O)c32)C(=O)c2c(O)cc3c(c2C4=O)OC2OC3(C)C(O)C(N(C)C)C2O)C(OC)C1(C)OC (stereo not given)	39.3	47.1*	-3.0	10.6	-6.0
CN1CCCC1c1ccc(=O)[nH]c1 (stereo not given)	-9.3	0.1	-0.9	-1.7	-2.0
CN1CCC(OC(=O)C2c3ccccc3Oc3ccccc32)CC1	1.3	22.1	-21.3	-6.9	98.8*
CCOCC1(CCc2ccccc2)C(=O)NC(=S)NC1=O	-17.6	6.3	16.4	2.4	-22.1
CCOP(=S)(OCC)Oc1cc(C)nc(C(C)C)n1	-1.0	-0.9	4.7	-3.3	-27.8
O=C(c1cccs1)C1CN2CCC1CC2 (stereo not given)	-27.1	11.4	-19.4	-5.4	38.4*
CCC1([N+](=O)[O-])COP(=O)(NCc2cccnc2)OC1 (stereo not given)	-4.8	5.4	-3.9	-0.6	-4.8
CCN(CC)CCC(=O)O[C@H]1CC[C@]2(C)C3CC[C@@]4(C)C(CC[C@]4(C)O)C3CC[C@H]2C1 (stereo not given in full)	60.0*	42.6*	-27.2	7.6	49.6*
N#CC(CCN1CCOCC1)(c1ccccc1)c1ccccc1	-37.7	1.0	-20.3	-5.8	41.5*
O=C1NC(=O)N(c2ccccc2)C(=O)/C1=C/c1ccc(Sc2ccccc2)o1	.	.	8.3	-3.6	5.0
CN(C)c1ccc(/C=C/c2cc[n+](C)c3ccccc23)cc1	-13.4	1.2	3.9	-4.9	29.8*!
CN1CC(C(=O)c2cccs2)C(c2ccc(Cl)cc2)C1 (stereo not given)	-23.0	0.9	-4.7	-7.1	-0.7
O=C(NCCN1CCOCC1)c1ccc(Cl)nc1	-22.2	2.7	6.8	-2.5	-35.7
C[C@]12CCC3C(CC[C@H]4C[C@@H](O)CC[C@]34C)C1CC[C@@]2(O)C(F)(F)F (stereo not given in full)	12.1	3.4	-16.3	-5.4	0.6
